The values below come from ChEMBL document CHEMBL1126855, “Synthesis and structure-activity relationships of a series of penicillin-derived HIV proteinase inhibitors containing a stereochemically unique peptide isostere” (J Med Chem, 1993).

Molecules are shown by their SMILES. Bounds are passed on as bounds.

Assay [1] addresses Human immunodeficiency virus type 1 protease (Human immunodeficiency virus 1, UniProt Q72874). As to the kind of experiment: Inhibitory activity against HIV-1 protease. In outline:
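IC50 against HIV-1 proteinase, from duplicate determinations at each inhibitor concentration, with mean values used for analysis. Results were standardized against a control run in every assay.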

In the next assay the test system is MT4. The experiment in a line: Inhibition of cytopathic effect of HIV-1 in MT-4 cells. Type of assay: functional, cell-based. As to conditions: Homo sapiens. (Cytopathic effects are the visible damage that an infection or toxin causes in cultured cells.)

A word on the IC50: it is the midpoint of a concentration-inhibition curve. Higher therefore signals weaker potency in that assay. Consider `C[C@H](CO)NC(=O)[C@@H]1N[C@@H]([C@H](NC(=O)Cc2ccccc2)C(=O)NCc2ccccc2)SC1(C)C`, for which the half-inhibitory concentration (IC50) in assay [1] was over 20000 nM.
The same measure, in the same setting: for `CC(C)C[C@H](CO)NC(=O)[C@@H]1N[C@@H]([C@H](NC(=O)Cc2ccccc2)C(=O)NCc2ccccc2)SC1(C)C` the value was over 4600 nM.
Still for that read-out and setting: in the case of `CC(C)CNC(=O)C[C@H](O)[C@@H](Cc1ccccc1)NC(=O)[C@@H]1N[C@@H]([C@H](NC(=O)Cc2ccccc2)C(=O)NCc2ccccc2)SC1(C)C` it was 2800 nM.
Same read-out and setting: in the case of `CCC(C)C(CO)NC(=O)[C@@H]1N[C@@H]([C@H](NC(=O)Cc2ccccc2)C(=O)NCc2ccccc2)SC1(C)C` (some centres not stated) it was over 540 nM; in that of `CC1(C)S[C@H]([C@H](NC(=O)Cc2ccccc2)C(=O)NCc2ccccc2)N[C@H]1C(=O)N[C@H](CO)CCc1ccccc1`, 26000 nM.
The EC50 is the concentration giving half of the maximal effect. High values mean a less potent agent, low ones a more potent agent. Consider `CC1(C)S[C@H]([C@H](NC(=O)Cc2ccccc2)C(=O)NCc2ccccc2)N[C@H]1C(=O)N[C@H](Cc1ccccc1)[C@H](O)CC(=O)N[C@H](CO)c1ccccc1`, for which the concentration for a half-maximal effect (EC50) in the assay with MT4 stood at 10600 nM. This compound also returned an IC50 in assay [1] of 170 nM.
The corresponding values for `CC1(C)S[C@H]([C@H](NC(=O)Cc2ccccc2)C(=O)NCc2ccccc2)N[C@H]1C(=O)N[C@H](Cc1ccccc1)[C@H](O)CC(=O)N[C@H](CO)Cc1ccccc1` are over 100000 nM and 220 nM.
The corresponding values for `CC1(C)S[C@H]([C@H](NC(=O)Cc2ccccc2)C(=O)NCc2ccccc2)N[C@H]1C(=O)N[C@H](Cc1ccccc1)C(O)CNC(=O)Cc1ccccc1` (some centres not stated) are over 100000 nM and 53 nM.
With `CC1(C)S[C@H]([C@H](NC(=O)Cc2ccccc2)C(=O)NCc2ccccc2)N[C@H]1C(=O)NCCCNC(=O)[C@@H]1N[C@@H]([C@H](NC(=O)Cc2ccccc2)C(=O)NCc2ccccc2)SC1(C)C`, in assay [1], the IC50 was found to be 540 nM. That is a sub-micromolar value.
In the assay on MT4, `CC(C)CNC(=O)C[C@@H](O)[C@@H](Cc1ccccc1)NC(=O)[C@@H]1N[C@@H]([C@H](NC(=O)Cc2ccccc2)C(=O)NCc2ccccc2)SC1(C)C` yielded an EC50 of over 150000 nM. Besides, the half-maximal inhibitory concentration (IC50) in assay [1] turned out to be 69 nM.
Turning to `CC1(C)S[C@H]([C@H](NC(=O)Cc2ccccc2)C(=O)NCc2ccccc2)N[C@H]1C(=O)N[C@H](Cc1ccccc1)[C@H](O)CC(=O)N[C@@H](CO)Cc1ccccc1`, the EC50 with MT4 was over 100000 nM. The concentration for half-maximal inhibition (IC50) in assay [1] amounted to 170 nM.
Compound `CC1(C)S[C@H]([C@H](NC(=O)Cc2ccccc2)C(=O)NCc2ccccc2)N[C@H]1C(=O)N[C@@H](CO)CCc1ccccc1` gave an IC50 in assay [1] of 25000 nM.
As for `CC1(C)S[C@H]([C@H](NC(=O)Cc2ccccc2)C(=O)NCc2ccccc2)N[C@H]1C(=O)N[C@H](Cc1ccccc1)[C@H](O)CC(N)=O`, the concentration giving a half-maximal response (EC50) with MT4 is over 100000 nM. In addition, the IC50 in assay [1] is 82 nM.
Take `CC1(C)S[C@H]([C@H](NC(=O)Cc2ccccc2)C(=O)NCc2ccccc2)N[C@H]1C(=O)N[C@H](Cc1ccccc1)[C@@H](O)CC(=O)NCc1ccccc1`: in assay [1], the IC50 was found to be 2900 nM. This counts as single-digit micromolar.
Compound `CC1(C)S[C@H]([C@H](NC(=O)Cc2ccccc2)C(=O)NCc2ccccc2)N[C@H]1C(=O)NCC(O)CNC(=O)[C@@H]1N[C@@H]([C@H](NC(=O)Cc2ccccc2)C(=O)NCc2ccccc2)SC1(C)C` came in with a concentration for a half-maximal effect (EC50) with MT4 of 2600 nM. In assay [1], this compound displayed an IC50 of 5 nM.
`CC1(C)S[C@H]([C@H](NC(=O)Cc2ccccc2)C(=O)NCc2ccccc2)N[C@H]1C(=O)N[C@H](Cc1ccccc1)[C@@H](O)CC(N)=O` returned an IC50 in assay [1] of 1900 nM.
For `CC1(C)S[C@H]([C@H](NC(=O)Cc2ccccc2)C(=O)NCc2ccccc2)N[C@H]1C(=O)N[C@H](Cc1ccccc1)[C@H](O)CC(=O)NCCCO`, in the assay with MT4, the concentration for a half-maximal effect (EC50) was 5700 nM. This compound also gave an IC50 in assay [1] of 54 nM.
On to `CCCCC(CO)NC(=O)[C@@H]1N[C@@H]([C@H](NC(=O)Cc2ccccc2)C(=O)NCc2ccccc2)SC1(C)C` (some centres not stated) [listing 1 of 2 here], for which the IC50 in assay [1] came to 250 nM.
In assay [1], `CC1(C)S[C@H]([C@H](NC(=O)Cc2ccccc2)C(=O)NCc2ccccc2)N[C@H]1C(=O)N[C@@H](CO)Cc1ccccc1` gave an IC50 of 150 nM.
On the same count and under the same terms, for `CC(C)[C@H](CO)NC(=O)[C@@H]1N[C@@H]([C@H](NC(=O)Cc2ccccc2)C(=O)NCc2ccccc2)SC1(C)C` the value was over 4700 nM; for `C[C@@H](Cc1ccccc1)NC(=O)[C@@H]1N[C@@H]([C@H](NC(=O)Cc2ccccc2)C(=O)NCc2ccccc2)SC1(C)C`, over 180000 nM; for `CCCCC(CO)NC(=O)[C@@H]1N[C@@H]([C@H](NC(=O)Cc2ccccc2)C(=O)NCc2ccccc2)SC1(C)C` (some centres not stated) [listing 2 of 2 here], over 4600 nM.
The compound `CC1(C)S[C@H]([C@H](NC(=O)Cc2ccccc2)C(=O)NCc2ccccc2)N[C@H]1C(=O)N[C@H](Cc1ccccc1)[C@H](O)CC(=O)N[C@@H](CO)c1ccccc1` showed a concentration giving a half-maximal response (EC50) with MT4 of over 100000 nM. The 50% inhibitory concentration (IC50) in assay [1] amounted to 190 nM.
The corresponding values for `CC1(C)S[C@H]([C@H](NC(=O)Cc2ccccc2)C(=O)NCc2ccccc2)N[C@H]1C(=O)N[C@H](Cc1ccccc1)[C@H](O)CC(=O)NCC(O)CO` (some centres not stated) are 40000 nM and 95 nM.
For `CC1(C)S[C@H]([C@H](NC(=O)Cc2ccccc2)C(=O)NCc2ccccc2)N[C@H]1C(=O)N[C@H](Cc1ccccc1)[C@H](O)CC(=O)NCc1ccccc1`, in the assay with MT4, the response was half-maximal at 4700 nM (EC50). In assay [1], this compound had an IC50 of 4.6 nM.
In assay [1], `CC1(C)S[C@H]([C@H](NC(=O)Cc2ccccc2)C(=O)NCc2ccccc2)N[C@H]1C(=O)N[C@H](CO)Cc1ccccc1` gave a 50% inhibitory concentration (IC50) of over 170000 nM.
On the same count and under the same terms, in the case of `CC1(C)S[C@H]([C@H](NC(=O)Cc2ccccc2)C(=O)NCc2ccccc2)N[C@H]1C(=O)N[C@H](Cc1ccccc1)[C@H](O)CC(=O)NCCO` it was 1100 nM; in that of `CC1(C)S[C@H]([C@H](NC(=O)Cc2ccccc2)C(=O)NCc2ccccc2)N[C@H]1C(N)=O`, over 230000 nM.
Still for that read-out and setting: in the case of `CC1(C)S[C@H]([C@H](NC(=O)Cc2ccccc2)C(=O)NCc2ccccc2)N[C@H]1C(=O)N[C@H](Cc1ccccc1)[C@H](O)CC(=O)NCCc1ncc[nH]1` it was 300 nM.
Compound `C[C@H](Cc1ccccc1)NC(=O)[C@@H]1N[C@@H]([C@H](NC(=O)Cc2ccccc2)C(=O)NCc2ccccc2)SC1(C)C` registered a 50% inhibitory concentration (IC50) in assay [1] of over 180000 nM.
On the same count and under the same terms, in the case of `CC1(C)S[C@H]([C@H](NC(=O)Cc2ccccc2)C(=O)NCc2ccccc2)N[C@H]1C(=O)NCCO` it was 180000 nM.
